Laboratory results: paper PMC10786778 (Diabetes Therapy, 2023)
“Also recorded” adds a separate entry of the source. Like-named read-outs stand apart in the source and are kept apart here.

Legend:
QT interval [1] = conditions: cited from earlier work
QT interval [2] = test: Plasma concentration QT analysis of single dose in healthy subjects; type: in vivo, human; conditions: dose of 25 mg or less every two weeks
fasting plasma glucose = test: Fasting plasma glucose in T2DM patients; type: in vivo, human
Summary of the method: (§1)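 48 Chinese adults with T2DM, untreated with hypoglycemic agents for 3 months, randomized double-blind to placebo or 10, 25 or 50 mg oral tablets. Dosing was once every 2 weeks for 12 weeks (six doses), with 240.0 mL water, fasted on days 1 and 29. Values were measured by each site's standard procedure, compared with baseline or placebo, and summarized descriptively (mean, SD, median, range).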

[3] = Plasma pharmacokinetics of HSK7653 after first and last oral dose; type: in vivo, human
glucagon = test: Plasma glucagon level; type: in vivo, human
HbA1c = HbA1c change in T2DM patients; type: in vivo, human
Summary of the method: as §1

Safety and tolerability = type: in vivo, human
Summary of the method: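 Safety in 48 T2DM patients given placebo or 10/25/50 mg tablets orally every 2 weeks for 12 weeks, then 2 weeks of safety follow-up. Monitoring covered adverse events, physical examination, blood and urine routine, biochemistry, amylase and lipase, vital signs, 12-lead ECG and hypoglycemic events. ADR incidence was tabulated per dose group and graded by severity.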

C-peptide = test: Serum C-peptide level; type: in vivo, human
Summary of the method: as §1

[4] = mass balance study; ref CTR20201559; cited from earlier work
[5] = test system: glycosylated albumin (GA); test: Glycated albumin; type: in vivo, human
Summary of the method: as §1

[6] = day 85, 50 mg, among 11 subjects

## N[C@@H](CC(=O)N1CCn2c(nnc2C(F)(F)F)C1)Cc1cc(F)c(F)cc1F [sitagliptin]
QT interval [1]; clinical dose 100 mg
  effect on QTc interval: does not correlate with an increase in QTc interval
QT interval [1]; super-therapeutic dose of 800 mg, clinical significance not significant
  effect on QT interval: the QT interval is prolonged

## CC#CCn1c(N2CCC[C@@H](N)C2)nc2c1c(=O)n(Cc1nc(C)c3ccccc3n1)c(=O)n2C [linagliptin]
QT interval [1]; doses of 5 and 100 mg, compared with placebo
  effect on QTc interval: did not increase the QTc interval

## Cc1cc(N2CCN([C@@H]3CN[C@H](C(=O)N4CCSC4)C3)CC2)n(-c2ccccc2)n1 [Teneligliptin]
QT interval [1]; only at 4 times the normal dose (160.0 mg/day)
  effect on QT interval: significantly prolonged the QT interval

## CS(=O)(=O)n1cc2c(n1)CN([C@@H]1C[C@H](N)[C@@H](c3cc(F)ccc3F)O[C@@H]1C(F)(F)F)C2 [HSK7653, (2R,3S,5R,6S)-2-(2,5-difluorophenyl)-5-[2-(methylsulfonyl)-2,6-dihydropyrrolo[3,4-c]pyrazol-5(4H)-yl]-6-(trifluoromethyl)-tetrahydro-2H-pyran-3-amine]
QT interval [2]
  risk of prolongation of QT interval: no significant risk of prolongation of QT interval
Fasting plasma glucose; day 43, 10 mg
  fasting blood glucose lower than baseline by: 0.7 mmol/L
  mean fasting blood glucose: 9.2 mmol/L
Fasting plasma glucose; day 43, 25 mg
  fasting blood glucose lower than baseline by: 0.5 mmol/L
  mean fasting blood glucose: 8.1 mmol/L
Fasting plasma glucose; day 43, 50 mg
  fasting blood glucose increased from baseline by: 0.8 mmol/L
Fasting plasma glucose; day 85, 10 mg
  fasting blood glucose decreased compared with the baseline by: 0.7 mmol/L
  mean fasting blood glucose: 9.2 mmol/L
Fasting plasma glucose; day 85, 25 mg
  fasting blood glucose decreased compared with the baseline by: 0.2 mmol/L
  mean fasting blood glucose: 8.5 mmol/L
[3]; 10–50 mg every two weeks
  accumulation in vivo: not accumulated in vivo; also recorded: did not accumulated in body
  mean Rac_AUC: 1.0–1.1
  mean Rac_Cmax: 0.9–1.0
[3]; human, plasma, oral, 10 mg, Tmax, median (min, max), multiple (last dose)
  Tmax: 1 h
[3]; human, plasma, oral, 25 mg, Cmax, mean ± SD (CV%), multiple (last dose)
  Cmax: 0.411 µg/mL
[3]; human, plasma, oral, 25 mg, Tmax, median (min, max), single (first dose)
  Tmax: 2 h
[3]; human, plasma, po
  Vd/F: 61.1 to 81.9 L
  half-life: 64 to 87 h
[3]; human, plasma, po, median Tmax, dose range 10–50 mg
  Tmax: 1 to 3 h
glucagon; 10 mg dose group, 90–180 min after meal
  glucagon level with increasing treatment time: gradually decreased to below the level of the placebo group
glucagon; 25 and 50 mg dose groups, during treatment
  glucagon level compared with the placebo group: lower than the placebo group during treatment
HbA1c; Day 43, 10 mg
  HbA1c, Mean ± SD: 7.7 ± 0.4
HbA1c; Day 43, 25 mg
  HbA1c, Mean ± SD: 7.5 ± 0.6
HbA1c; Day 43, 50 mg
  HbA1c, Mean ± SD: 8.3 ± 1.0
HbA1c; Day 85, 10 mg
  HbA1c, Mean ± SD: 7.3 ± 0.3
HbA1c; Day 85, 25 mg
  HbA1c, Mean ± SD: 7.4 ± 0.7
HbA1c; Day 85, 50 mg
  HbA1c, Mean ± SD: 8.4 ± 1.1
HbA1c; [6]
  subjects with HbA1c decreased significantly: 5 subjects
  subjects with HbA1c increased compared with baseline: 6 subjects
Safety and tolerability; 10 mg dose group
  incidence of ADR: 33.3%
  incidence of TEAEs: 58.3%
Safety and tolerability; 25 mg dose group
  incidence of ADR: 58.3%
  incidence of TEAEs: 91.7%
Safety and tolerability; 50 mg dose group
  incidence of ADR: 75.0%
  incidence of TEAEs: 83.3%
Safety and tolerability; 10–50 mg once every two weeks
  serious adverse events: no serious adverse events
Safety and tolerability; HSK7653 dose group total
  ADR incidence: anemia: 5.6%
  ADR incidence: decreased T wave amplitude of ECG: 5.6%
  ADR incidence: dizziness: 2.8%
  ADR incidence: dyspepsia: 11.1%
  ADR incidence: electrocardiogram T wave abnormal: 8.3%
  ADR incidence: hyperbilirubinemia: 5.6%
  ADR incidence: hyperlipidemia: 8.3%
  ADR incidence: hypertriglyceridemia: 11.1%
  ADR incidence: increased blood bilirubin: 5.6%
  ADR incidence: positive urine red blood cells: 5.6%
  ADR incidence: upper respiratory tract infection: 5.6%
  ADR incidence: urinary tract infection: 8.3%
  ADR incidence: white blood cells urine positive: 8.3%
Safety and tolerability; HSK7653 dose group total (4/36)
  ADR incidence: prolonged QT interval of ECG: 11.1%
Safety and tolerability; doses of 10–50 mg, Chinese T2DM subjects
  tolerability: well tolerated and safe
C-peptide; 10 mg dose group
  level of C-peptide with increasing treatment time: gradually increased to a similar level as the placebo group
C-peptide; 25 and 50 mg dose groups
  level of C-peptide compared with the placebo group: no significant change
[4]
  fecal excretion: 7.4%
  hepatic metabolism, metabolites in feces: 5.7%
  hepatic metabolism, metabolites in urine: 9.7%
  renal excretion: 68.1%
[5]; day 43, 10 mg
  GA level lower than the baseline by: 2.3%
  mean GA value: 21.2%
[5]; day 43, 25 mg
  GA level lower than the baseline by: 0.8%
  mean GA value: 21.0%
[5]; day 43, 50 mg
  GA level higher than the baseline by: 0.4%
  mean GA value: 23.6%
[5]; day 85, 10 mg
  mean GA value: 20.0%
[5]; day 85, 25 mg
  mean GA value: 20.5%
[5]; day 85, 50 mg
  mean GA value: 24.2%
